Each structure is given as a SMILES string. Values after ≈ are worked out from the molar mass of the structure shown.

Series [1] concerns Acinetobacter baumannii. Briefly: Antibacterial activity against Acinetobacter baumannii ARC3882 after 24 hrs by broth microdilution method. In kind it is functional. The settings on record: ARC3882, 24 h. Put shortly: (§1)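 Broth microdilution per CLSI. Bacterial suspension adjusted to 1×10^6 CFU/mL in cation-adjusted Mueller–Hinton broth and mixed 1:1 with 2-fold serial compound dilutions. Final DMSO 2.5% v/v. Plates incubated at 35 °C with shaking at 140 rpm for 24 h.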

The subject of series [2] is Acinetobacter baumannii. Kind of series: Antibacterial activity against Acinetobacter baumannii ARC3515 after 24 hrs by broth microdilution method. The format is functional. The settings on record: ARC3515, 24 h. Put shortly: as §1
In general terms: In broth dilution the organism is exposed to a series of concentrations in liquid medium.

Series [3] concerns Acinetobacter baumannii. Kind of series: Antibacterial activity against Acinetobacter baumannii ARC3486 after 24 hrs by broth microdilution method. The format is functional. The settings on record: ARC3486, 24 h. Summed up: as §1
The subject of series [4] is Pseudomonas aeruginosa. Briefly: Antibacterial activity against Pseudomonas aeruginosa ARC4060 after 24 hrs by broth microdilution method. In kind it is functional. The note with it: ARC4060, 24 h. Summed up: as §1
For series [5], the system named is Pseudomonas aeruginosa. Kind of series: Antibacterial activity against Pseudomonas aeruginosa ARC3611 after 24 hrs by broth microdilution method. In kind it is functional. The settings on record: ARC3611, 24 h. Summed up: as §1
For series [6], the system named is Pseudomonas aeruginosa. Kind of series: Antibacterial activity against Pseudomonas aeruginosa ARC3612 after 24 hrs by broth microdilution method. The settings on record: ARC3612, 24 h. In kind it is functional. Summed up:
as §1

Series [7] has as its system Pseudomonas aeruginosa. Kind of series: Antibacterial activity against Pseudomonas aeruginosa ARC3607 after 24 hrs by broth microdilution method. In kind it is functional. The note with it: ARC3607, 24 h. Summed up:
as §1

Series [8] has as its system Pseudomonas aeruginosa. Briefly: Antibacterial activity against Pseudomonas aeruginosa ARC3729 after 24 hrs by broth microdilution method. The settings on record: ARC3729, 24 h. In kind it is functional. Summed up: as §1
Series [9] relates to Acinetobacter baumannii. Briefly: Antibacterial activity against Acinetobacter baumannii ARC3513 after 24 hrs by broth microdilution method. The format is functional. The settings on record: ARC3513, 24 h. Summed up:
as §1

The subject of series [10] is Acinetobacter baumannii. Kind of series: Antibacterial activity against Acinetobacter baumannii ARC2674 after 24 hrs by broth microdilution method. In kind it is functional. The note with it: ARC2674, 24 h. Summed up:
as §1

In series [11] the test system is Acinetobacter baumannii. Kind of series: Antibacterial activity against Acinetobacter baumannii ARC3485 after 24 hrs by broth microdilution method. In kind it is functional. The settings on record: ARC3485, 24 h. Put shortly: as §1
Series [12] relates to Pseudomonas aeruginosa. Briefly: Antibacterial activity against Pseudomonas aeruginosa ARC3506 after 24 hrs by broth microdilution method. The note with it: ARC3506, 24 h. In kind it is functional. Summed up:
as §1

Series [13] has as its system Pseudomonas aeruginosa. Kind of series: Antibacterial activity against Pseudomonas aeruginosa ARC003 after 24 hrs by broth microdilution method. In kind it is functional. The settings on record: ARC003, 24 h. Summed up: as §1
Series [14] has as its system Pseudomonas aeruginosa. Briefly: Antibacterial activity against Pseudomonas aeruginosa ARC3916 after 24 hrs by broth microdilution method. The format is functional. The settings on record: ARC3916, 24 h. Summed up:
as §1

Series [15] concerns Acinetobacter baumannii. Kind of series: Antibacterial activity against Acinetobacter baumannii ARC3493 after 24 hrs by broth microdilution method. The format is functional. The settings on record: ARC3493, 24 h. Put shortly: as §1
The subject of series [16] is Acinetobacter baumannii. Kind of series: Antibacterial activity against Acinetobacter baumannii ARC2779 after 24 hrs by broth microdilution method. The format is functional. The note with it: ARC2779, 24 h. Put shortly: as §1
The test system of series [17] is Acinetobacter baumannii. Kind of series: Antibacterial activity against Acinetobacter baumannii ARC2782 after 24 hrs by broth microdilution method. In kind it is functional. The settings on record: ARC2782, 24 h. Put shortly:
as §1

The subject of series [18] is Acinetobacter baumannii. Briefly: Antibacterial activity against Acinetobacter baumannii ARC3495 after 24 hrs by broth microdilution method. The format is functional. The note with it: ARC3495, 24 h. Summed up:
as §1

Series [19] deals with Acinetobacter baumannii. Kind of series: Antibacterial activity against Acinetobacter baumannii ARC3657 after 24 hrs by broth microdilution method. The format is functional. The note with it: ARC3657, 24 h. Put shortly: as §1
Series [20] concerns Acinetobacter baumannii. Briefly: Antibacterial activity against Acinetobacter baumannii ARC3659 after 24 hrs by broth microdilution method. In kind it is functional. The note with it: ARC3659, 24 h. Summed up: as §1
Series [21] concerns Pseudomonas aeruginosa. Kind of series: Antibacterial activity against Pseudomonas aeruginosa ARC3509 after 24 hrs by broth microdilution method. In kind it is functional. The note with it: ARC3509, 24 h. Put shortly:
as §1

Series [22] concerns Pseudomonas aeruginosa. Kind of series: Antibacterial activity against Pseudomonas aeruginosa ARC3505 after 24 hrs by broth microdilution method. The note with it: ARC3505, 24 h. The format is functional. Summed up:
as §1

Series [23] has as its system Acinetobacter baumannii. Kind of series: Antibacterial activity against Acinetobacter baumannii ARC3489 after 24 hrs by broth microdilution method. The format is functional. The settings on record: ARC3489, 24 h. Put shortly: as §1
The test system of series [24] is Acinetobacter baumannii. Kind of series: Antibacterial activity against Acinetobacter baumannii ARC2728 after 24 hrs by broth microdilution method. The format is functional. The note with it: ARC2728, 24 h. Put shortly:
as §1

Series [25] deals with Acinetobacter baumannii. Kind of series: Antibacterial activity against Acinetobacter baumannii ARC3658 after 24 hrs by broth microdilution method. The settings on record: ARC3658, 24 h. The format is functional. Put shortly: as §1
In series [26] the test system is Pseudomonas aeruginosa. Briefly: Antibacterial activity against Pseudomonas aeruginosa ARC3606 after 24 hrs by broth microdilution method. The settings on record: ARC3606, 24 h. The format is functional. Put shortly:
as §1

Series [27] deals with Pseudomonas aeruginosa. Kind of series: Antibacterial activity against Pseudomonas aeruginosa ARC3504 after 24 hrs by broth microdilution method. In kind it is functional. The note with it: ARC3504, 24 h. Put shortly: as §1
The test system of series [28] is Pseudomonas aeruginosa. Briefly: Antibacterial activity against Pseudomonas aeruginosa PAO1 after 24 hrs by broth microdilution method. The settings on record: PAO1, 24 h. In kind it is functional. Summed up:
as §1

Series [29] can be described thus: Dissociation constant, pKa of compound by pH metric method. The format is physicochemical. Summed up: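 Potentiometric (pH-metric) titration on an automated titrator, Gold Standard pH metric assay, run in triplicate.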
Series [30] deals with Escherichia coli. Briefly: Antibacterial activity against Escherichia coli after 24 hrs by broth microdilution method. In kind it is functional. Summed up:
as §1

Series [31] concerns the target DNA gyrase subunit B (Escherichia coli, UniProt P0AES6). Kind of series: Inhibition of Escherichia coli GyrB (1 to 220 residues) expressed in Escherichia coli BL21(DE3).
Series [32] relates to Escherichia coli. Kind of series: Antibacterial activity against tolC deficient Escherichia coli after 24 hrs by broth microdilution method. The format is functional. Summed up: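 Broth microdilution per CLSI guidelines. Inoculum adjusted to 1×10^6 CFU/mL in cation-adjusted Mueller–Hinton broth, added 1:1 to 2-fold serial compound dilutions; final DMSO 2.5% v/v. Plates incubated 35 °C, 140 rpm, 24 h.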

Series [33] relates to Pseudomonas aeruginosa. Kind of series: Antibacterial activity against Pseudomonas aeruginosa harboring MexABCDXY deletion mutant after 24 hrs by broth microdilution method. In kind it is functional. Summed up: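 Broth microdilution per CLSI. Bacterial suspensions adjusted to 1×10^6 CFU/mL in cation-adjusted Mueller–Hinton broth, mixed 1:1 with 2-fold serial compound dilutions (final DMSO 2.5% v/v). Incubation 35 °C, 140 rpm, 24 h.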

Series [34] concerns Escherichia coli. Briefly: Selectivity ratio of IC50 for Escherichia coli ParE to IC50 for Escherichia coli GyrB (1 to 220 residues) expressed in Escherichia coli BL21(DE3).
The target in series [35] is DNA topoisomerase 4 subunit B (Escherichia coli K-12, UniProt P20083). Briefly: Inhibition of Escherichia coli ParE.
DNA topoisomerase 4 subunit B, sequence (P20083 whole entry): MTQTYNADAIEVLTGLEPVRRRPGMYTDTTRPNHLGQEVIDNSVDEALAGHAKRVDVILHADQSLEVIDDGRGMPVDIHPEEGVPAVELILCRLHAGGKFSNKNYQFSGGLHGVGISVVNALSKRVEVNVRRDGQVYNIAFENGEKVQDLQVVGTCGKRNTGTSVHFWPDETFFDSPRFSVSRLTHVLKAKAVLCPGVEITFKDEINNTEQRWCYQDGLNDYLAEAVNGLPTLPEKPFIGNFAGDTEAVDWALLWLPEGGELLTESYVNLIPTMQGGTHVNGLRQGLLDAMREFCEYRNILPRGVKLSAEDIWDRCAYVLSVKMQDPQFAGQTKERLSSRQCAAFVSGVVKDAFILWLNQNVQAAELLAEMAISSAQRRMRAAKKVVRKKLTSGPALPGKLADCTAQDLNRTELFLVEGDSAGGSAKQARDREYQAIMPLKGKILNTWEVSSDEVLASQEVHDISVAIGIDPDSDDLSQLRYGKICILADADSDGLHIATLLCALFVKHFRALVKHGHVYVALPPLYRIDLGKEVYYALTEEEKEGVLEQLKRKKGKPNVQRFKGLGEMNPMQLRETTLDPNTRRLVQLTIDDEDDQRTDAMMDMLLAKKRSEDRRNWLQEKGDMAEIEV

`C[C@@H](O)[C@H]1C(=O)N2C(C(=O)O)=C(S[C@@H]3CN[C@H](C(=O)N(C)C)C3)[C@H](C)[C@H]12` [MEROPENEM]: the MIC in series [1] was > 64 µg/mL; in [2], 4 µg/mL (≈ 10.4 µM); in series [3] it was > 64 µg/mL; in series [4] it was 16 µg/mL (≈ 41.7 µM); in series [5], 4 µg/mL (≈ 10.4 µM); in series [6], 32 µg/mL (≈ 83.4 µM). Moreover, the MIC in [7] is 8 µg/mL (≈ 20.9 µM); in [8], 32 µg/mL (≈ 83.4 µM); in [9], 32 µg/mL (≈ 83.4 µM); in [10], 16 µg/mL (≈ 41.7 µM); in series [11] it was 32 µg/mL (≈ 83.4 µM); in series [12], 8 µg/mL (≈ 20.9 µM). The MIC in series [13] was 0.25 µg/mL (≈ 0.652 µM); in series [14], 32 µg/mL (≈ 83.4 µM); in [15], > 64 µg/mL; in [16] it was 16 µg/mL (≈ 41.7 µM); in series [17], 16 µg/mL (≈ 41.7 µM); in series [18] it was > 64 µg/mL. Also, the MIC worked out at 1 µg/mL (≈ 2.61 µM) in [19]; 16 µg/mL (≈ 41.7 µM) in [20]; 16 µg/mL (≈ 41.7 µM) in series [21]; 2 µg/mL (≈ 5.22 µM) in [22]; 4 µg/mL (≈ 10.4 µM) in [23]; 0.25 µg/mL (≈ 0.652 µM) in series [24]. Further, the results for the MIC in series [25], in series [26] and in series [27] were 32 µg/mL (≈ 83.4 µM), 4 µg/mL (≈ 10.4 µM) and 4 µg/mL (≈ 10.4 µM), respectively.
Consider `CCNC(=O)Nc1cc(-c2nc(C(F)(F)F)cs2)c(-c2cncc(C(=O)O)c2)cn1`, for which the MIC in series [28], in series [30], in [32] and in [33] was > 100 µg/mL throughout. In [29], this molecule yielded a pKa of 3.5. Moreover, the figures for the IC50 in series [31] and in series [35] were 6 nM and 700 nM, respectively. The Ratio IC50 in [34] is 100.

A word on the MIC: it is the lowest concentration found to suppress growth. High values mean weaker potency, low ones greater potency. What is called pKa is the negative logarithm of the acid dissociation constant. A low value points to a stronger acid or weaker base. As usually defined, the IC50 is the concentration that gives 50% inhibition.

These data come from ChEMBL document CHEMBL4270612, “Discovery of dual GyrB/ParE inhibitors active against Gram-negative bacteria” (Eur J Med Chem, 2018).
